Experimental data from ChEMBL document CHEMBL3124904, “Second-generation derivatives of the eukaryotic translation initiation inhibitor pateamine A targeting eIF4A as potential anticancer agents” (Bioorg Med Chem, 2014).
pIC50: −log10 of the molar value.

Legend:
[1] = Antiproliferative activity against BAEC assessed as DNA synthesis level after 24 hrs by thymidine incorporation assay; settings: Bos taurus
Outline: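 Cells kept at 37 °C, 5% CO2 with penicillin-streptomycin and 10% FBS. Adherent lines seeded at 2000 cells/well and left to recover overnight; Jurkat seeded at 5000 cells/well with no recovery period. Compound added in DMSO (0.1% final, vehicle-only control) at 0.001–100 nM over 10 wells. DNA synthesis read out after 24 h. Mean IC50 from at least 3 independent assays.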

Jurkat = experiment: Immunosuppressive activity in human Jurkat T cells assessed as inhibition of IL-2 transcription; assay type: functional, cell-based
[2] = Half life in RPMI media at 10 uM by HPLC analysis in presence of fetal bovine serum; assay type: ADME; settings: cattle
Outline: (§1)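 Compound added from DMSO stock to pre-heated RPMI 1640 (1.8 mL) plus 0.2 mL human AB male serum or FBS, or to 2 mL RPMI alone, at final 1 or 10 μM. Samples analysed by HPLC at pH 9.5 (formic acid/ammonia in acetonitrile/water), with conversion taken from the substrate/internal standard peak ratio. Run in triplicate; half-lives ± SD.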

[3] = Half life in RPMI media at 10 uM by HPLC analysis in presence of human blood serum; assay type: ADME; outline: as §1
[4] = molecular target: T1, DNA polymerase alpha catalytic subunit (Homo sapiens, UniProt P09884); experiment: Inhibition of DNA polymerase-alpha (unknown origin) assessed as incorporation of Br(d)UTP by colorimetric analysis
T1 sequence (P09884 whole entry): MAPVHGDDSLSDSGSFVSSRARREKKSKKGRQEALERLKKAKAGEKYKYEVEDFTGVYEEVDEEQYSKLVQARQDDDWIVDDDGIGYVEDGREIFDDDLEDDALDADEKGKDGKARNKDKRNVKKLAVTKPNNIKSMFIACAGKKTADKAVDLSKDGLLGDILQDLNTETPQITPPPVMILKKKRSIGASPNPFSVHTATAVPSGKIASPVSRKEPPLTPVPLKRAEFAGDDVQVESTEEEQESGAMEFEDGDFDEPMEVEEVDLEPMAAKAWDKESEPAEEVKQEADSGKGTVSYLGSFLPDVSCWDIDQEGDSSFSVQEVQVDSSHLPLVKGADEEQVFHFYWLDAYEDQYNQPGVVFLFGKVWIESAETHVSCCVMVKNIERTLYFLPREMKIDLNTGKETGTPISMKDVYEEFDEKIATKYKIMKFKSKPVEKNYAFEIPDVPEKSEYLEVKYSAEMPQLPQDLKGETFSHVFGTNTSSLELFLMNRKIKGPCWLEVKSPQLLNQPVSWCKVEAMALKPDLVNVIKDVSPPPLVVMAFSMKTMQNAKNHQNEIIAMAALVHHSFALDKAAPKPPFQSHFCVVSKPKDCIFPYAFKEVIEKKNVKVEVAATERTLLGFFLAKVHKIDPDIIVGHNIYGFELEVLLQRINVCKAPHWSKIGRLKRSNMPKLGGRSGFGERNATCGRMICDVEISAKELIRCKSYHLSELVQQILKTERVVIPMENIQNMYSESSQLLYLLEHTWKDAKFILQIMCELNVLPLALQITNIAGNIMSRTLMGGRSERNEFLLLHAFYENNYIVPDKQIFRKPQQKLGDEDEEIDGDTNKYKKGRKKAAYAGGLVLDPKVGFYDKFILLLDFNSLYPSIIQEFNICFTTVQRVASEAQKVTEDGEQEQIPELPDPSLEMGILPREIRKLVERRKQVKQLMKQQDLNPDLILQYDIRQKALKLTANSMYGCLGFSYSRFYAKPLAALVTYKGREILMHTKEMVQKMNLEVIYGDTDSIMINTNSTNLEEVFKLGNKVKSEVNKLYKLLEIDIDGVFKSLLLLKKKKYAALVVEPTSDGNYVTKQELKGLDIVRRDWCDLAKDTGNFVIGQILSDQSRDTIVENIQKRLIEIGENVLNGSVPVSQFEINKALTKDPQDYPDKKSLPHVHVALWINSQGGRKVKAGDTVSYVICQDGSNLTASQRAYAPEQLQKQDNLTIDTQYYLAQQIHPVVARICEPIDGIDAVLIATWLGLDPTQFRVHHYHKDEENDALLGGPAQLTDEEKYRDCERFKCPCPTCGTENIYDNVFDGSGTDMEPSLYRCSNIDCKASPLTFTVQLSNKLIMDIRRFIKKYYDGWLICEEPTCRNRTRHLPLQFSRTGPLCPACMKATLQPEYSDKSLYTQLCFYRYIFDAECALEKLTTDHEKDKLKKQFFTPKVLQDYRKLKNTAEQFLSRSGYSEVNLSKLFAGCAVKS

HeLa = experiment: Antiproliferative activity against human HeLa cells after 72 hrs by MTT assay; assay type: functional, cell-based
Outline: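 HeLa and SK-MEL2 grown in DMEM, Jurkat in RPMI 1640, each with 10% FBS and penicillin-streptomycin, at 37 °C and 5% CO2. Adherent cells seeded at 2000/well and left to recover overnight; Jurkat seeded at 5000/well with no recovery. Compound added in DMSO (0.1% final), then 72 h incubation and MTT readout.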

[5] = Half life in RPMI media at 1 uM by HPLC analysis in presence of fetal bovine serum; assay type: ADME; settings: cattle; outline: as §1

## CC(/C=C/C(C)=C/[C@@H]1Cc2nc(cs2)CCCCC(=O)O[C@@H](C)C/C(C)=C/C=C\C(=O)O1)=C\CN(C)C
[1]
  pIC50: 8.71
Jurkat
  pIC50: 9.09
[2]
  t1/2: 12.5 h
[3]
  t1/2: 13 h
[4]
  pIC50: 5.52
HeLa
  pIC50: 8.01
[5]
  t1/2: 19.9 h
